Several values for one entry are separate records, joined by “and”; a condition that tells them apart may be missing. Equal values may be shown once.
Tested on: patients with PDA, PD-1/PD-L1 IR advanced solid tumors or prOVCA
Assay: Phase 2, ARRY-382 300 mg QD plus pembrolizumab 200 mg IV Q3W: adverse events
Format: in vivo, human
Settings: for Deaths: mostly disease progression
Procedure, shortened: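 Open-label study at 12 US centres with three cohorts: pancreatic ductal adenocarcinoma after ≥1 prior systemic line; tumours progressing on anti-PD-1/PD-L1; ovarian, peritoneal or fallopian cancer progressing ≤6 months after ≥4 platinum cycles. Oral test compound 300 mg QD plus anti-PD-1 antibody 200 mg IV every 3 weeks. AEs, SAEs and labs graded by CTCAE v4.03 in all dosed patients; descriptive summary.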

With `Cc1cccc(Cn2nc(C3CC3)c3c(NC(=O)c4cnc5cc(OCCN6CCN(C)CC6)ccn45)cccc32)n1` [ARRY-382] as the molecule, how does the “ARRY-382-related AEs: AST increased” value (PD-1/PD-L1 IR, N = 19) read?
The value was 6 (31.6) n (%).

And the “ARRY-382-related AEs: All AEs” value (PD-1/PD-L1 IR, N = 19)?
Its value is 17 (89.5%) n (%) and 17 (89.5) n (%).

And the “ARRY-382-related AEs: Amylase increased” value (PD-1/PD-L1 IR, N = 19)?
The value was 4 (21.1) n (%).

And the “ARRY-382-related AEs: Blood CPK increased” value (PD-1/PD-L1 IR, N = 19)?
The value was 9 (47.4) n (%).

What about the “ARRY-382-related AEs: Decreased appetite” value (PD-1/PD-L1 IR, N = 19) of the same molecule?
Its value is 3 (15.8) n (%).

What about the “ARRY-382-related AEs: Diarrhea” value (PD-1/PD-L1 IR, N = 19) of the same molecule?
Its value is 5 (26.3) n (%).

And the “ARRY-382-related AEs: Fatigue” value (PD-1/PD-L1 IR, N = 19)?
Its value is 9 (47.4) n (%).

What about the “ARRY-382-related AEs: Nausea” value (PD-1/PD-L1 IR, N = 19) of the same molecule?
Its value is 8 (42.1) n (%).

What about the “ARRY-382-related AEs: Vomiting” value (PD-1/PD-L1 IR, N = 19) of the same molecule?
The value was 7 (36.8) n (%).

What about the Deaths (PD-1/PD-L1 IR) of the same molecule?
The Deaths was 10 (52.6%) n (%).

What about the “ARRY-382-related SAEs” value (PDA) of the same molecule?
Its value is 11.1%.

What about the ARRY-382-related fatigue (PDA) of the same molecule?
Its ARRY-382-related fatigue is 33.3%.

And the “ARRY-382-related grade ≥3 AEs” value (PDA)?
The value was 25.9%.

What about the “ARRY-382-related increased AST” value (PDA) of the same molecule?
The value was 18.5%.

And the “ARRY-382-related increased CPK” value (PDA)?
Its value is 18.5%.

What about the ARRY-382-related nausea (PDA) of the same molecule?
The ARRY-382-related nausea was 18.5%.

What about the “Dose reduction or interruption of ARRY-382 due to AEs” value (PDA) of the same molecule?
Its value is 10 (37.0%) n (%).

And the “Patients with ≥1 dose reduction or interruption of ARRY-382” value (PDA)?
The value was 16 (59.3%) n (%).

What about the “Permanent discontinuations due to AEs” value (PDA) of the same molecule?
Its value is 4 (14.8%) n (%).

And the “ARRY-382-related AEs: ALT increased” value (PDA, N = 27)?
Its value is 4 (14.8) n (%).

And the “ARRY-382-related AEs: AST increased” value (PDA, N = 27)?
Its value is 5 (18.5) n (%).

What about the “ARRY-382-related AEs: All AEs” value (PDA, N = 27) of the same molecule?
The value was 17 (63.0%) n (%) and 17 (63.0) n (%).

And the “ARRY-382-related AEs: Amylase increased” value (PDA, N = 27)?
The value was 2 (7.4) n (%).

And the “ARRY-382-related AEs: Blood CPK increased” value (PDA, N = 27)?
Its value is 5 (18.5) n (%).

And the “ARRY-382-related AEs: Decreased appetite” value (PDA, N = 27)?
The value was 5 (18.5) n (%).

And the “ARRY-382-related AEs: Diarrhea” value (PDA, N = 27)?
Its value is 4 (14.8) n (%).

What about the “ARRY-382-related AEs: Fatigue” value (PDA, N = 27) of the same molecule?
Its value is 9 (33.3) n (%).

What about the “ARRY-382-related AEs: Nausea” value (PDA, N = 27) of the same molecule?
The value was 5 (18.5) n (%).

And the “ARRY-382-related AEs: Vomiting” value (PDA, N = 27)?
Its value is 2 (7.4) n (%).

And the Deaths (PDA)?
The Deaths was 20 (74.1%) n (%).

What about the “ARRY-382-related AEs: ALT increased” value (Total, N = 57) of the same molecule?
Its value is 10 (17.5) n (%).

What about the “ARRY-382-related AEs: AST increased” value (Total, N = 57) of the same molecule?
The value was 15 (26.3) n (%).

What about the “ARRY-382-related AEs: All AEs” value (Total, N = 57) of the same molecule?
Its value is 43 (75.4%) n (%) and 43 (75.4) n (%).

And the “ARRY-382-related AEs: Amylase increased” value (Total, N = 57)?
The value was 6 (10.5) n (%).

What about the “ARRY-382-related AEs: Blood CPK increased” value (Total, N = 57) of the same molecule?
Its value is 16 (28.1) n (%).

What about the “ARRY-382-related AEs: Decreased appetite” value (Total, N = 57) of the same molecule?
The value was 8 (14.0) n (%).

What about the “ARRY-382-related AEs: Diarrhea” value (Total, N = 57) of the same molecule?
Its value is 9 (15.8) n (%).

What about the “ARRY-382-related AEs: Fatigue” value (Total, N = 57) of the same molecule?
Its value is 18 (31.6) n (%).

And the “ARRY-382-related AEs: Nausea” value (Total, N = 57)?
The value was 16 (28.1) n (%).

And the “ARRY-382-related AEs: Vomiting” value (Total, N = 57)?
Its value is 10 (17.5) n (%).

And the “Patients with ≥1 TEAE” value (in each cohort)?
The value was > 90%.

And the “Patients with a Grade 4 AE” value (overall)?
Its value is 7 (12.3%) n (%).

And the “Patients with a grade 3 AE” value (overall)?
Its value is 33 (57.9%) n (%).

What about the Periorbital edema (overall) of the same molecule?
Its Periorbital edema is 7.0%.

What about the “Patients with a grade 5 AE” value (overall, none related to study treatment) of the same molecule?
Its value is 3 (5.3%) n (%).

What about the “ARRY-382-related SAEs” value (prOVCA) of the same molecule?
The value was 0.0%.

And the “ARRY-382-related grade ≥3 AEs” value (prOVCA)?
Its value is 45.5%.

What about the “Dose reduction or interruption of ARRY-382 due to AEs” value (prOVCA) of the same molecule?
The value was 7 (63.6%) n (%).

What about the “Patients with ≥1 dose reduction or interruption of ARRY-382” value (prOVCA) of the same molecule?
The value was 7 (63.6%) n (%).

What about the “Permanent discontinuations due to AEs” value (prOVCA) of the same molecule?
Its value is 1 (9.1%) n (%).

And the “Treatment discontinuations due to AEs (primary reason)” value (prOVCA)?
The value was 2 (18.2%) n (%).

What about the “ARRY-382-related AEs: ALT increased” value (prOVCA, N = 11) of the same molecule?
Its value is 4 (36.4) n (%).

What about the “ARRY-382-related AEs: AST increased” value (prOVCA, N = 11) of the same molecule?
Its value is 4 (36.4) n (%).

What about the “ARRY-382-related AEs: All AEs” value (prOVCA, N = 11) of the same molecule?
The value was 9 (81.8%) n (%) and 9 (81.8) n (%).

What about the “ARRY-382-related AEs: Amylase increased” value (prOVCA, N = 11) of the same molecule?
Its value is 0 (0.0) n (%).

And the “ARRY-382-related AEs: Blood CPK increased” value (prOVCA, N = 11)?
The value was 2 (18.2) n (%).

What about the “ARRY-382-related AEs: Decreased appetite” value (prOVCA, N = 11) of the same molecule?
The value was 0 (0.0) n (%).

What about the “ARRY-382-related AEs: Diarrhea” value (prOVCA, N = 11) of the same molecule?
The value was 0 (0.0) n (%).

What about the “ARRY-382-related AEs: Fatigue” value (prOVCA, N = 11) of the same molecule?
The value was 0 (0.0) n (%).

And the “ARRY-382-related AEs: Nausea” value (prOVCA, N = 11)?
The value was 3 (27.3) n (%).

What about the “ARRY-382-related AEs: Vomiting” value (prOVCA, N = 11) of the same molecule?
The value was 1 (9.1) n (%).

What about the Deaths (prOVCA) of the same molecule?
The Deaths was 5 (45.5%) n (%).
